Measured values as given in ChEMBL document CHEMBL4325893, “Synthesis and antibacterial profiles of targeted triclosan derivatives” (2019).
In brackets after ≈: the same amount, converted by molar mass.

Legend:
Klebsiella pneumoniae = test: Antibacterial activity against Klebsiella pneumoniae ATCC 13883 after 18 hrs; type: functional; conditions: ATCC 13883, 18 h
Method in brief: (§1)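 Broth microdilution in Nutrient Broth No. 2; stocks in ethanol diluted to 0.01–128 µg/ml (triclosan) or 0.25–256 µg/ml (glycosides). Overnight 37 °C NB2 cultures diluted 1 in 10^4 in saline and added to the dilutions. Incubation at 37 °C with agitation, OD read every 15 min; MIC is the lowest concentration preventing any OD rise after 18 h.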

Staphylococcus aureus [1] = test: Antibacterial activity against Staphylococcus aureus ATCC 6538P after 18 hrs; type: functional; method in brief: as §1
Serratia marcescens = test: Antibacterial activity against Serratia marcescens OCC 217 after 18 hrs; type: functional; conditions: OCC 217, 18 h; method in brief: as §1
Escherichia coli [2] = test: Antibacterial activity against Escherichia coli ATCC 11775 after 18 hrs; type: functional; method in brief: as §1
[3] = Antibacterial activity against Salmonella enterica subspecies enterica serotype Indiana OCC 597 after 18 hrs; type: functional, Salmonella enterica subsp. enterica serovar Indiana; conditions: OCC 597, 18 h; method in brief: as §1
Klebsiella aerogenes = test: Antibacterial activity against Enterobacter aerogenes ATCC 13048 after 18 hrs; type: functional; conditions: ATCC 13048, 18 h; method in brief: as §1
Streptococcus viridans = test: Antibacterial activity against Streptococcus viridans OCC 234 after 18 hrs; type: functional; conditions: OCC 234, 18 h
Method in brief: (§2)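 Broth microdilution in Nutrient Broth No. 2. Ethanol stocks were diluted in broth to 0.01–128 µg/ml for triclosan and 0.25–256 µg/ml for glycosides. Overnight 37°C NB2 cultures were diluted 1 in 10^4 in saline and added to the wells. Plates were incubated at 37°C with OD read every 15 min after agitation. MIC was the lowest concentration giving no OD increase at 18 h.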

Cronobacter sakazakii = test: Antibacterial activity against Cronobacter sakazakii 29544 after 18 hrs; type: functional; conditions: Cronobacter sakazakii, 29544, 18 h; method in brief: as §1
Staphylococcus aureus [4] = test: Antibacterial activity against Staphylococcus aureus ATCC 6538 after 18 hrs; type: functional; conditions: ATCC 6538, 18 h; method in brief: as §1
[5] = Antibacterial activity against Salmonella enterica subspecies enterica serotype Arizonae OCC 706 after 18 hrs; type: functional, Salmonella enterica subsp. enterica serovar Arizonae; conditions: OCC 706, 18 h; method in brief: as §1
Citrobacter freundii = test: Antibacterial activity against Citrobacter freundii OCC 851 after 18 hrs; type: functional; conditions: OCC 851, 18 h; method in brief: as §1
Staphylococcus aureus [6] = test: Antibacterial activity against Staphylococcus aureus ATCC 25923 after 18 hrs; type: functional; conditions: ATCC 25923, 18 h; method in brief: as §1
Aeromonas hydrophila = test: Antibacterial activity against Aeromonas hydrophila OCC 778 after 18 hrs; type: functional; conditions: OCC 778, 18 h; method in brief: as §1
Escherichia hermannii = test: Antibacterial activity against Escherichia hermannii 33650 after 18 hrs; type: functional; conditions: Atlantibacter hermannii, 33650, 18 h; method in brief: as §1
Salmonella typhimurium = test: Antibacterial activity against Salmonella enterica subspecies enterica serotype typhimurium ATCC 14028 after 18 hrs; type: functional, Salmonella enterica subsp. enterica serovar Typhimurium; conditions: ATCC 14028, 18 h; method in brief: as §1
Pseudomonas aeruginosa = test: Antibacterial activity against Pseudomonas aeruginosa ATCC 27853 after 18 hrs; type: functional; conditions: ATCC 27853, 18 h; method in brief: as §1
[7] = tested on: Staphylococcus saprophyticus; test: Antibacterial activity against Staphylococcus saprophyticus ATCC 15305 after 18 hrs; type: functional; conditions: ATCC 15305, 18 h; method in brief: as §2
[8] = Antibacterial activity against Salmonella enterica subspecies enterica serotype Virchow NCTC 5742 after 18 hrs; type: functional, Salmonella enterica subsp. enterica serovar Virchow; conditions: NCTC 5742, 18 h; method in brief: as §1
Streptococcus pneumoniae = test: Antibacterial activity against Streptococcus pneumoniae 6305 after 18 hrs; type: functional; conditions: Streptococcus pneumoniae, 6305, 18 h; method in brief: as §2
Streptococcus pyogenes = test: Antibacterial activity against Streptococcus pyogenes ATCC 19615 after 18 hrs; type: functional; conditions: ATCC 19615, 18 h; method in brief: as §2
[9] = Antibacterial activity against Salmonella enterica subspecies enterica serotype Pullorum OCC 273 after 18 hrs; type: functional, Salmonella enterica subsp. enterica serovar Pullorum; conditions: OCC 273, 18 h; method in brief: as §1
Escherichia coli [10] = test: Antibacterial activity against Escherichia coli OCC 122 after 18 hrs; type: functional; conditions: OCC 122, 18 h; method in brief: as §1
Staphylococcus aureus [11] = test: Antibacterial activity against Staphylococcus aureus OCC 104 after 18 hrs; type: functional; conditions: OCC 104, 18 h; method in brief: as §1
Escherichia coli [12] = test: Antibacterial activity against Escherichia coli NCTC 13216 after 18 hrs; type: functional; conditions: NCTC 13216, 18 h; method in brief: as §1
[13] = Antibacterial activity against Salmonella enterica subspecies enterica serotype Infantis OCC 2133 after 18 hrs; type: functional, Salmonella enterica subsp. enterica serovar Infantis; conditions: OCC 2133, 18 h; method in brief: as §1
Hafnia alvei = test: Antibacterial activity against Hafnia alvei 13337 after 18 hrs; type: functional; conditions: Hafnia alvei, 13337, 18 h; method in brief: as §1
Escherichia coli [14] = test: Antibacterial activity against Escherichia coli ATCC 25922 after 18 hrs; type: functional; conditions: ATCC 25922, 18 h; method in brief: as §1
Escherichia coli [15] = test: Antibacterial activity against Escherichia coli ATCC 8739 after 18 hrs; type: functional; conditions: ATCC 8739, 18 h; method in brief: as §1
Staphylococcus aureus [16] = test: Antibacterial activity against Staphylococcus aureus OCC 106 after 18 hrs; type: functional; conditions: OCC 106, 18 h; method in brief: as §1

MIC (Klebsiella pneumoniae): 1 µg/mL (≈ 2.21 µM) | MIC (Staphylococcus aureus [1]): 1 µg/mL (≈ 2.21 µM) | MIC (Serratia marcescens): > 256 µg/mL | MIC (Escherichia coli [2]): 2 to 8 µg/mL (≈ 4.43 to 17.7 µM) | MIC [3]: 2 to 8 µg/mL (≈ 4.43 to 17.7 µM) | MIC (Klebsiella aerogenes): 8 µg/mL (≈ 17.7 µM) | MIC (Streptococcus viridans): 128 µg/mL (≈ 283 µM) | MIC (Cronobacter sakazakii): 8 µg/mL (≈ 17.7 µM) | MIC (Staphylococcus aureus [4]): 1 µg/mL (≈ 2.21 µM) | MIC [5]: 2 to 8 µg/mL (≈ 4.43 to 17.7 µM) | MIC (Citrobacter freundii): 4 µg/mL (≈ 8.86 µM) | MIC (Staphylococcus aureus [6]): 1 µg/mL (≈ 2.21 µM) | MIC (Aeromonas hydrophila): 256 µg/mL (≈ 567 µM) | MIC (Escherichia hermannii): 1 µg/mL (≈ 2.21 µM) | MIC (Salmonella typhimurium): 2 to 8 µg/mL (≈ 4.43 to 17.7 µM) | MIC (Pseudomonas aeruginosa): > 256 µg/mL | MIC [7]: 4 µg/mL (≈ 8.86 µM) | MIC [8]: 2 to 8 µg/mL (≈ 4.43 to 17.7 µM) | MIC (Streptococcus pneumoniae): 32 µg/mL (≈ 70.8 µM) | MIC (Streptococcus pyogenes): 32 µg/mL (≈ 70.8 µM) | MIC [9]: 2 to 8 µg/mL (≈ 4.43 to 17.7 µM) | MIC (Escherichia coli [10]): 2 to 8 µg/mL (≈ 4.43 to 17.7 µM) | MIC (Staphylococcus aureus [11]): 1 µg/mL (≈ 2.21 µM) | MIC (Escherichia coli [12]): 2 to 8 µg/mL (≈ 4.43 to 17.7 µM) | MIC [13]: 2 to 8 µg/mL (≈ 4.43 to 17.7 µM) | MIC (Hafnia alvei): 1 µg/mL (≈ 2.21 µM) | MIC (Escherichia coli [14]): 2 to 8 µg/mL (≈ 4.43 to 17.7 µM) | MIC (Escherichia coli [15]): 2 to 8 µg/mL (≈ 4.43 to 17.7 µM) | MIC (Staphylococcus aureus [16]): 1 µg/mL (≈ 2.21 µM)
SMILES: OC[C@H]1O[C@H](Oc2cc(Cl)ccc2Oc2ccc(Cl)cc2Cl)[C@H](O)[C@@H](O)[C@@H]1O
